Measurements reported in PMC9082783 (RSC Advances, 2018).
Entries after “also recorded” stand apart in the source; their conditions may differ. Like-named read-outs stand apart in the source and are kept apart here.

Legend:
[1] = Hemolytic activity; type: cell-based; conditions: bovine, erythrocyte (RBC) suspension, pH 7.4
Method in brief: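 Bovine blood collected in EDTA, diluted in 0.9% NaCl and centrifuged at 1000 × g for 10 min. Erythrocytes were resuspended in PBS pH 7.4. Test compound solution (10 mg/mL stock) was mixed with the RBC suspension and incubated 30 min at room temperature. PBS served as negative control, Triton X-100 as positive control. Triplicate runs; mean ± SEM; % hemolysis calculated by formula.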

[2] = target: T1, Jack bean urease (Canavalia ensiformis, UniProt P07374); assay: In vitro urease inhibitory activity; type: biochemical
[3] = target: T1, Jack bean urease; assay: Kinetic analysis of urease inhibition; type: biochemical
Method in brief: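 Jack bean urease (5 U/mL enzyme solution) in potassium phosphate buffer (10 mM K2HPO4, 1 mM EDTA, 10 mM LiCl, pH 8.2) at 37 °C. Ammonia read by indophenol method at 625 nm. Initial velocities taken from per-minute readings up to 10 min. Mode from Lineweaver–Burk plots; Ki from secondary plot with linear least-squares fit.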

T1 sequence (P07374 whole entry, looked up): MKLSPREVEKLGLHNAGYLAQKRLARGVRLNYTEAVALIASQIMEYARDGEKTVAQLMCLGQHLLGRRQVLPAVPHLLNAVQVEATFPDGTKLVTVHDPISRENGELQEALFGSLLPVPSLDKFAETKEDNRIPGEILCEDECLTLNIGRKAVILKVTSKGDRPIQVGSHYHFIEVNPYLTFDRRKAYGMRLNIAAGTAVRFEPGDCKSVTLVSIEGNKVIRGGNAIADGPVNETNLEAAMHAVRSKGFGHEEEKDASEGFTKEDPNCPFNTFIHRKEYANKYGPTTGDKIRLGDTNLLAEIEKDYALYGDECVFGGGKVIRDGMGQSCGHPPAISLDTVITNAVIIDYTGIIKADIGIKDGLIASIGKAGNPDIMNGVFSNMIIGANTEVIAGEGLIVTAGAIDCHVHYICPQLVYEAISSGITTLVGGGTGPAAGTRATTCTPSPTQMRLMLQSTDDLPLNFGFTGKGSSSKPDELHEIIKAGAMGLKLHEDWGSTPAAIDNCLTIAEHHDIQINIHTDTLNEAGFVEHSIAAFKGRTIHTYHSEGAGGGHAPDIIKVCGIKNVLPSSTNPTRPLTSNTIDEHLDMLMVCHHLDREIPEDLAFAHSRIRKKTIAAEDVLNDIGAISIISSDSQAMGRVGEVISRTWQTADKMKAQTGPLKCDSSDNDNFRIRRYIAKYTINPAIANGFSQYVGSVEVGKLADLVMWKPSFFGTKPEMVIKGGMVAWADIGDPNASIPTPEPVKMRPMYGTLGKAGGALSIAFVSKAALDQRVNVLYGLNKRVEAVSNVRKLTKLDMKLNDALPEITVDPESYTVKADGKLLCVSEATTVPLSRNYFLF

## CCOc1ccc(NC(=O)CCCSc2nnc(CCCc3c[nH]c4ccccc34)o2)cc1 [Compound 8a]
[1]
  hemolysis at 30 min: 3.16 ± 0.05%
[2]
  IC50: 52.3 ± 4.4 nM

## CCc1ccccc1NC(=O)CCCSc1nnc(CCCc2c[nH]c3ccccc23)o1 [Compound 8b]
[1]
  hemolysis at 30 min: 2.41 ± 0.03%
[2]
  IC50: 54.2 ± 21.1 nM

## CCc1ccc(NC(=O)CCCSc2nnc(CCCc3c[nH]c4ccccc34)o2)cc1 [Compound 8c]
[1]
  hemolysis at 30 min: 0.62 ± 0.02%
[2]
  IC50: 17.5 ± 6.5 nM
[3]
  Ki: 3 nM
[3]; 8c concentration 0.017 μM
  Vmax (ΔA/Min): 6.119 × 10^−5 ΔA/Min
[3]; 8c concentration 0.034 μM
  Vmax (ΔA/Min): 4.599 × 10^−5 ΔA/Min
[3]; Lineweaver-Burk plot
  Inhibition type: non-competitively; also recorded: Non-competitive

## Cc1ccccc1NC(=O)CCCSc1nnc(CCCc2c[nH]c3ccccc23)o1 [Compound 8d]
[1]
  hemolysis at 30 min: 5.18 ± 0.03%
[2]
  IC50: 71.7 ± 15.2 nM

## Cc1cccc(NC(=O)CCCSc2nnc(CCCc3c[nH]c4ccccc34)o2)c1 [Compound 8e]
[1]
  hemolysis at 30 min: 5.92 ± 0.02%
[2]
  IC50: 32.3 ± 11.9 nM

## Cc1ccc(NC(=O)CCCSc2nnc(CCCc3c[nH]c4ccccc34)o2)cc1 [Compound 8f]
[1]
  hemolysis at 30 min: 3.51 ± 0.04%
[2]
  IC50: 102 ± 29.9 nM

## Cc1ccc(NC(=O)CCCSc2nnc(CCCc3c[nH]c4ccccc34)o2)c(C)c1 [Compound 8g, N-(2,4-dimethylphenyl)-4-({5-[3-(1H-indol-3-yl)propyl]-1,3,4-oxadiazol-2-yl}sulfanyl)butanamide]
[1]
  hemolysis at 30 min: 1.41 ± 0.01%
[2]
  IC50: 200 ± 12.2 nM

## Cc1cccc(C)c1NC(=O)CCCSc1nnc(CCCc2c[nH]c3ccccc23)o1 [Compound 8h]
[1]
  hemolysis at 30 min: 2.63 ± 0.02%
[2]
  IC50: 25.1 ± 8.3 nM

## Cc1cc(C)cc(NC(=O)CCCSc2nnc(CCCc3c[nH]c4ccccc34)o2)c1 [Compound 8i]
[1]
  hemolysis at 30 min: 7.32 ± 0.03%
[2]
  IC50: 124 ± 31.8 nM

## CCc1cccc(C)c1NC(=O)CCCSc1nnc(CCCc2c[nH]c3ccccc23)o1 [Compound 8j]
[1]
  hemolysis at 30 min: 9.63 ± 0.05%
[2]
  IC50: 37.5 ± 5.8 nM

## NC(N)=S [Thiourea, reference compound]
[2]; read-out: Urease activity IC50 ± SEM, Jack bean urease 5 U/mL, 100 mM urea, pH 8.2, 30 min at 37 °C, triplicate
  IC50: 4750 ± 54.6 nM

## CC(C)(C)CC(C)(C)c1ccc(OCCO)cc1 [Triton X, reference compound]
[1]
  hemolysis at 30 min: 89.11 ± 0.01%
